# Rows were chosen to be rich in hits. Some 2.8% of all compounds tested hit in one or more screens of this group.
# MC4R barr agon – activates human MC4R beta-arrestin recruitment; U2OS MC4R beta-arrestin complementation, luminescence; percent of melanotan II response, DMSO zero; activation, % at 8.9 µM; 0.98% of 360,000 active; AID 540308;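 active = activation above a per-plate cutoff, the mean activation of sample wells on that plate plus 3 SD, cut at about 8% in these data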
# Target sequence (P32245 whole entry, looked up): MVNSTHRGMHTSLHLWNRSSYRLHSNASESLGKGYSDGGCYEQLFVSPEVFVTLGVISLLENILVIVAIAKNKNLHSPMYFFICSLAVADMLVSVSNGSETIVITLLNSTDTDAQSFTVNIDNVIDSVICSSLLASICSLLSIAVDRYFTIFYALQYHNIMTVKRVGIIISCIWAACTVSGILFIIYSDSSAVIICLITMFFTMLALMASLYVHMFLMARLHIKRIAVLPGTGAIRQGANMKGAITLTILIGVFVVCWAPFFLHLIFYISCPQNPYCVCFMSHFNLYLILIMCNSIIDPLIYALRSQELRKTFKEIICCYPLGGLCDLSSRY
# MC4R antag cAMP – human MC4R antagonism in cAMP assay; P32245; MC4R-expressing cells, MTII-stimulated cAMP, LANCE TR-FRET; inhibition, % at 6.5 µM; 0.48% of 360,000 active; AID 540295;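 active = inhibition above its plate's cutoff, the mean of tested wells on that plate plus 3 SD, cut at about 29% in these data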;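 also: 0% = Melanotan II alone and 100% = Melanotan II plus saturating MCL0020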
#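 System – human MC4R-expressing U2OS cells · Also added – Melanotan II · Dosing – one concentration, 6.5 µM nominal · Timing – 30-min compound, 1-h challenge, 1-h detection, room temperature · Measured by – Eu-cAMP/anti-cAMP TR-FRET, emission 671 nm · Replicates – singlicate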
# EBI2 block – EBI2 (human) antagonism; AID 651636; 0.81% of 360,000 active; P32249; EBI2 beta-arrestin recruitment, luminescence, 7a,25-OHC stimulated; inhibition, % at 5 µM; in the data active = inhibition above about 38%;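 also: enzyme fragment complementation signal reports receptor beta-arrestin coupling in cells; 0% = agonist plus DMSO wells and 100% = wells without agonist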
# Target sequence (P32249 whole entry, looked up, the tested form may be a part): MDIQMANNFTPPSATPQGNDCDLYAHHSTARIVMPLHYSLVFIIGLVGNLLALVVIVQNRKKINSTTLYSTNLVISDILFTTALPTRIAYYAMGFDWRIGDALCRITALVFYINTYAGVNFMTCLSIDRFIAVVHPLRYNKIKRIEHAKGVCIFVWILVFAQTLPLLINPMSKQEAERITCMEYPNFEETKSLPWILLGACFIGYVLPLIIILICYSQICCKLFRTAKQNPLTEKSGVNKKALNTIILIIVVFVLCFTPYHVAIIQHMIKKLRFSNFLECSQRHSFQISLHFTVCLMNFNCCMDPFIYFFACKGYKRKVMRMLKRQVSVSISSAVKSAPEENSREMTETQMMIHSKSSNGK
# m5-HT2A agonist – mouse HTR2A agonism via beta-arrestin recruitment; AID 624169; 0.66% of 360,000 active; activation, % at 7.6 µM; CHO-K1 mHTR2A beta-arrestin complementation, luminescence; percent of 30 µM serotonin response; P35363;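 active = activation above a run cutoff, the mean activation of all tested compounds plus 3 SD, cut at about 14% in these data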;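 also: 0% = plate median of compound wells and 100% = 30 µM serotonin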
# cAMP nonselect – counter-screen for MC4R antagonists: nonselective cAMP signaling inhibitors; shares compounds with MC4R antag cAMP; parental U2OS, forskolin cAMP, LANCE TR-FRET; inhibition, % at 6.5 µM; 26% of 1,600 active; AID 602193;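 active = mean inhibition over triplicates above the low-control well mean plus 3 SD, set per campaign, cut at about 13% in these data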;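 also: signal is single emission at 671 nm which falls as cellular cAMP rises; 0% = forskolin-stimulated wells and 100% = buffer without forskolin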
# MC4R antag conf – human MC4R cAMP antagonism confirmation | shares compounds with MC4R antag cAMP | AID 602195 | MC4R-expressing cells, MTII-stimulated cAMP, TR-FRET | inhibition, % at 6.5 µM | 27% of 1,600 active; in the data active = inhibition above about 29%;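 also: 0% = agonist stimulated wells alone and 100% = agonist stimulated wells plus saturating reference antagonist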
# An asterisk follows results filed as active; . = no result shown.
SMILES,MC4R barr agon,MC4R antag cAMP,EBI2 block,m5-HT2A agonist,cAMP nonselect,MC4R antag conf
O=C(O)c1ccc(CN2C[C@@H](CO)O[C@@H](n3cnc4c(NCc5ccc(F)cc5)ncnc43)C2)cc1,-0.1,5.1,-21.9,-3.0,.,.
O=C(CS(=O)(=O)c1ccccc1)Nc1nnc(C(F)(F)F)s1,-1.9,32.1*,-4.7,9.2,-1.4,-8.6
COC(=O)C1=C(C(=O)OC)SC2(S1)C(C(=O)OC)=C(C(=O)OC)SC1=C2c2cccc(C)c2NC1(C)C,0.5,40.7*,8.8,2.7,11.4,44.5*
C=CCSc1nc2c(N)ncnc2n1C1OC(CO)C(O)C1O (stereo not given),-1.2,31.2*,-7.4,-3.2,-2.7,-9.2
CCCN(CC(=O)Nc1ccccc1C)CC(=O)Nc1ccc(Br)cc1F,1.6,28.7*,2.5,6.8,0.3,3.0
COc1cccc(C(c2c(N)n(C)c(=O)n(C)c2=O)C(C)[N+](=O)[O-])c1 (stereo not given),-0.1,32.7*,-7.8,-2.1,5.5,4.1
Nc1c(C(=O)N/N=C/c2ccc(Cl)cc2)cnn1-c1ccccc1,4.1,8.7,20.2,-0.8,.,.
O=C1NCCc2onc(-c3ccc(Br)cc3)c21,.,.,-3.2,3.6,.,.
Cn1cnc(S(=O)(=O)N2CCCCC2c2cc(C(=O)Nc3cccc(C#N)c3)no2)c1 (stereo not given),0.0,4.3,2.9,-3.2,.,.
COc1ccc(NC(=O)Nc2ccccc2SC)c(OC)c1,1.1,33.7*,0.5,-4.8,-2.6,-10.4
COc1ccc(S(=O)(=O)N(C)C[C@@H]2OCc3cn(nn3)CCCC(=O)N([C@H](C)CO)C[C@H]2C)cc1,.,.,-7.6,1.0,.,.
COc1ccc(-c2nn(-c3ccccc3)cc2CO)cc1,4.7,-4.8,-9.6,3.0,.,.
Cc1noc(C)c1COC(=O)/C=C/c1ccc(Cl)cc1,1.7,30.7*,15.9,0.2,2.3,8.9
Cc1noc(C)c1COC(=O)c1cnc(Cl)c(Cl)c1,-3.3,29.6*,-0.9,4.9,12.5,32.7*
COc1ccccc1NCC(=O)N/N=C(\C)c1cccs1,1.8,39.8*,7.5,-0.1,2.2,10.3
Nc1cc([N+](=O)[O-])cc2oc(-c3ccccc3)cc12,0.8,-3.9,21.8,-5.9,.,.
COc1ccc2oc(C(=O)OCC(=O)NC3CCS(=O)(=O)C3)c(C)c2c1 (stereo not given),-1.0,-3.7,-11.0,3.1,.,.
CC(=O)Oc1ccc2nc(-c3ccc(Br)o3)oc(=O)c2c1,1.4,32.0*,-4.2,-3.7,6.1,36.2*
CC(C)CNC(=O)c1cccc(NC(=O)c2ccc(Cl)c([N+](=O)[O-])c2)c1,1.6,31.5*,-12.1,0.8,10.5,14.9
OC[C@@H]1CN(CCN2CCOCC2)C[C@H](n2cnc3c(N4CCCC4)ncnc32)O1,2.3,-5.8,-7.9,10.3,.,.
NNC(=S)Nc1ccc(S(=O)(=O)N2CCOCC2)cc1,-3.1,14.2,39.3,-1.1,.,.
CN(c1cc(Cl)c2c(c1)OCO2)c1cc2c(c3c1ccn3C)C1CCC2C1 (stereo not given),.,.,15.3,3.8,.,.
N#CC1(NC(=O)Cn2ncc(Cl)c(Cl)c2=O)CCCCC1,-2.9,34.6*,19.2,12.1,25.4*,36.8*
CCc1ccc(OCC(=O)NC(NC(=S)Nc2ccccc2OC)C(Cl)(Cl)Cl)cc1 (stereo not given),3.9,38.3*,9.0,0.2,1.2,27.1
Cc1noc(C)c1COC(=O)c1cc(F)c(F)cc1Cl,1.0,4.0,-10.2,1.5,.,.
SMILES,MC4R barr agon,MC4R antag cAMP,EBI2 block,m5-HT2A agonist,cAMP nonselect,MC4R antag conf
CCCCN(C(=O)c1ccc(N2CCCC2=O)cc1)c1c(N)n(CCC)c(=O)[nH]c1=O,-3.3,10.1,-3.3,0.9,.,.
Cc1cc(C(=O)N2CCN(Cc3ccc4c(c3)OCO4)CC2)on1,-0.4,2.1,-9.3,1.2,.,.
O=C(c1c(F)c(F)c(F)c(F)c1F)N1CCc2ccccc21,-0.8,33.5*,-8.5,3.4,16.9*,26.7
O=C(Cc1cccc(NC(=O)C2CCCN(C(=O)C3CCCC3)C2)c1)Nc1ccc(C(=O)N2CCOCC2)cc1 (stereo not given),-2.6,2.3,-6.4,-2.0,.,.
COc1ccccc1C(=O)N1CCN(C(=O)[C@H]2O[C@@H](n3ccc(=O)[nH]c3=O)[C@H](O)[C@@H]2O)CC1,.,.,-3.1,4.4,.,.
Cc1ccc(-c2nn(-c3ccccc3)cc2NC(=O)CCl)cc1,2.3,36.8*,-8.4,-3.9,10.4,41.1*
COc1cc(OC)cc(C(=O)c2c(C)c(C#N)c3ccccn23)c1,-1.0,9.8,-9.9,1.7,.,.
O=C(c1ccc(Cl)cc1)C(CN1CCCC1)c1ccccc1 (stereo not given),5.3,31.3*,-23.1,1.1,3.6,-1.8
Cc1ccc(S(=O)(=O)N(C)C[C@@H]2OCCCC[C@@H](C)Oc3ccc(NS(=O)(=O)c4c(C)noc4C)cc3C(=O)N([C@H](C)CO)C[C@@H]2C)cc1,1.0,34.3*,11.3,4.9,-1.1,3.3
O=C(O)CSc1nc2ccccc2nc1Cc1ccccc1F,-2.0,30.8*,-2.7,4.9,-0.5,7.0
COc1ccc(-n2c(SC3CCOC3=O)nc3ccccc32)cc1 (stereo not given),-0.6,42.1*,-6.6,-4.1,10.7,22.8
CC1=C(C(=O)N2CCOCC2)CC(CC(=O)NCc2ccco2)C(=O)N1Cc1ccc(C(C)(C)C)cc1 (stereo not given),-0.6,4.7,-3.0,7.8,.,.
O=S(=O)(CCNCc1ccccc1)NC1CCCCC1,0.2,-3.9,-0.8,-0.5,.,.
CCCC(=O)Nc1ccc2c(c1)nc(CCN1CCC(C)CC1)n2C,-1.0,10.2,8.5,-4.3,.,.
CC(=O)n1cc([C@H]2C=C(C(=O)Nc3ccccc3)O[C@@H](OCc3ccc(CO)cc3)C2)c2ccccc21,-0.8,30.7*,-8.5,3.9,1.3,12.5
CC(C)Cc1ccc(C(C)CC2=CCC(CN(C)C)C2=O)cc1 (stereo not given),6.6,39.0*,-5.5,-10.7,1.7,45.9*
COc1cccc(Nc2nc(-c3cccs3)nc3ccccc23)c1,-1.2,31.7*,17.2,-0.1,7.9,16.6
CC(=O)NC(c1cccc(F)c1)c1nc(-c2csc3ccccc23)cs1 (stereo not given),-0.5,4.1,2.8,-7.5,.,.
CCNC(=O)COC(=O)c1cc(S(=O)(=O)N2CCCc3ccccc32)ccc1Cl,1.1,33.3*,-11.3,4.4,24.6*,40.5*
O=C(COc1ccccc1)Nc1ccc(S(=O)(=O)N2CCCCCC2)cc1,-1.8,-0.7,29.1,-3.3,.,.
N=c1c2c(-c3ccccc3)c(-c3ccccc3)n(Cc3ccccc3)c2ncn1CCCn1ccnc1,1.0,28.8*,1.1,2.5,-1.9,35.1*
O=c1c(Cl)c(N2CCN(c3ccc(F)cc3)CC2)cnn1C12CC3CC(CC(C3)C1)C2,2.9,28.5*,3.8,-3.9,-1.1,3.3

# Bioassay records as filed in PubChem.
